An excerpt weighted towards active compounds, which were near 2% of everything screened.
T cruzi repl – blocks replication of Trypanosoma cruzi | T. cruzi beta-gal in NIH3T3, luminescence, 90 h | 1.4% of 300,000 active | inhibition, % (concentration not given with the values) | AID 1885;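 active = mean inhibition across valid replicates above about 55%, limit read from the data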;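 also: signal also drops with host cell toxicity which is not excluded here; 0% = plate median of DMSO wells and 100% = zero luminescence signal; higher percent means less beta-gal luminescence so fewer parasites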
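compound dosing = single 50 nL compound addition per well in DMSO | material = NIH/3T3 host cells with β-galactosidase reporter T. cruzi | input = 5,000 host fibroblasts per well | timing = ≥90 h infection period, 3 h prior cell attachment | read-out basis = percent inhibition of parasite-derived β-gal signal | detection = GalScreen β-gal luminescence, detergent lysis, 60 min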
ARNT TACC3 PPI – ARNT/TACC3 interaction disruption | Q9Y6A5 | AlphaScreen His-ARNT PAS-B/GST-TACC3 binding, luminescence; TACC3 fragment carries E629A point mutation | inhibition, % at 9.99 µM | 0.66% of 390,000 active | AID 623870;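 active = mean inhibition of replicates at least 50% and at least half of replicates each reaching 50%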;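 also: 0% = complete ARNT plus TACC3 wells and 100% = ARNT alone without TACC3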
AI-2 QS mod – modulates the Vibrio harveyi AI-2 quorum sensing system. Vibrio harveyi JMH597 AI-2 luminescence/OD600 ratio, 9 h; active compounds read low; strain lacks LuxN and CqsS sensors; 0 = neutral-control median. 0.4% of 300,000 active. activity change, % at 7.5 µM; in the data active = activity change below about -75%, passing the limit was not always enough;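 also: luminescence divided by OD600 gain over 9 h not by final OD600 alone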
HIF activator – HIF pathway transcriptional activation. U2OS HRE-luciferase reporter, luminescence; normalized: DMSO 0%, desferrioxamine 100%. 0.32% of 300,000 active. AID 1910. activation, % at 7.5 µM (by protocol);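 active = mean activation of at least 10% of the iron chelator positive control signal, with at least half of replicates also reaching 10%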
The depositor's hits bear a star; ? = inconclusive; nt = not tested or not shown.

SMILES	T cruzi repl	ARNT TACC3 PPI	AI-2 QS mod	HIF activator
COc1ccccc1-n1c(-c2ccccc2)c[nH]c1=S	-9	7	33	5
Cc1[nH]c2c(ccc3ccccc32)c1C1C(CCN)C1(C)C (stereo not given)	65*	5	14	0
CN(CCC#N)C(=O)c1cc2c(Cl)nc3ccccc3c2s1	-12	2	16	-1
COc1ccc(C(=O)NNC(=S)NC(=O)c2ccco2)cc1	12	25	-149*	1
CC(=O)Nc1sc(-c2ccccc2)nc1-c1ccccc1	-10	3	9	205*
CCCCCCCCCC(=O)N/N=C(\C)c1cccnc1	62*	-5	2	0
O=C(Nc1ccccc1)c1ccc(Nc2c([N+](=O)[O-])cc([N+](=O)[O-])c3ccccc23)cc1	66*	1	10	0
CCNC(=S)NCc1ccc(OC)c(OC)c1	-11	0	29	0
O=C(O)c1ccc2cccc(O)c2n1	0	21	22	40*
COc1cc(/C=N/Nc2nc(Nc3ccccc3)nc(N3CCOCC3)n2)ccc1OC(=O)c1ccco1	62*	-3	2	0
N#Cc1ccc(-c2ccc(OCC(O)CN3CCCCC3)cc2)cc1 (stereo not given)	62*	-13	27	-1
CCC(C)(C)NC(=O)Cn1c(=O)oc2cc(S(=O)(=O)N3CC(C)CC(C)C3)ccc21 (stereo not given)	6	-16	1	0
CC(C)(C)C1=CC(=O)C(=O)C(C(C)(C)C)=C1	74*	-6	-1	0
COc1ccc(-c2nn(-c3ccccc3)cc2C(=O)NC(=S)NNC(=O)c2ccncc2)cc1	53	46*	32	1
Nc1nc2ccc(C(=O)N3CCCCC3)cc2s1	-4	47*	20	0
Cc1cc(C)n(CC(=O)N/N=C/c2cccs2)n1	14	-2	15	1
C[C@@H]1CN([C@H](C)CO)S(=O)(=O)c2ccc(-c3cncnc3)cc2O[C@H]1CN(C)C(=O)c1cccc(F)c1	nt	-11	nt	nt
O=C(O)CCS(=O)(=O)c1nc(-c2cccs2)cc(C(F)(F)F)n1	-32	-2	26	0
O=C(CNCCc1ccc(Cl)cc1)Nc1ccc(C(=O)N2CCCCC2)cc1	62*	-7	8	0
COCC(=O)Nc1ccc2c(c1)OC[C@@H](C)N(Cc1cc(-c3ccccc3)on1)C[C@@H](C)[C@H](OC)CN(C)C2=O	nt	8	nt	nt
CC(C)c1ccc(-n2c(-c3ccccc3)c[n+]3c2CCc2ccccc2-3)cc1	67*	0	10	-2
Cc1ccc(Cl)cc1NC(=S)N(Cc1cccnc1)Cc1ccccc1Cl	72*	1	5	0
Cc1ccc(S(=O)(=O)O/N=C2\CCCc3ccccc32)cc1	-7	-2	26	-2
O=C(C[C@@H]1CC[C@@H]2NC[C@@H](O)COC[C@H]2O1)NCCN1CCCCC1	nt	-6	nt	nt
O=C(NCCCn1ccnc1)Nc1ccc(Cl)cc1	16	4	4	0
SMILES	T cruzi repl	ARNT TACC3 PPI	AI-2 QS mod	HIF activator
CCCC(=O)Nc1ccc2c(c1)C(=O)N(C)[C@H]1CC[C@H](CC(=O)O)O[C@H]1CO2	nt	1	nt	nt
O=C(Nc1ccc(N2CCN(C(=O)c3ccccc3)CC2)cc1)c1ccc([N+](=O)[O-])o1	45	7	30	-3
CNC[C@H]1Oc2ncc(-c3ccc(C)cc3)cc2C(=O)N([C@H](C)CO)C[C@H]1C	nt	11	nt	nt
Cc1noc(C)c1NC(=O)Nc1ccc2c(c1)C(=O)N([C@@H](C)CO)C[C@@H](C)[C@H](CN(C)C(=O)Nc1ccc3c(c1)OCO3)OCCCC[C@H](C)O2	nt	1	nt	nt
CC(=O)N(C)C[C@@H]1Oc2ncc(-c3ccc(C(=O)N(C)C)cc3)cc2C(=O)N([C@H](C)CO)C[C@@H]1C	nt	-3	nt	nt
CCCCCCOC(=O)C(C#N)c1nc2ccccc2nc1N1CCN(C)CC1 (stereo not given)	68*	18	-11	0
COc1ccc(-c2cc(C(F)F)n3ncc(C(=O)N4CCN(C(=O)c5ccco5)CC4)c3n2)cc1	4	-3	20	0
CCN1c2ccccc2N(C)C1(C)c1ccccc1 (stereo not given)	nt	64*	nt	nt
Cn1nc(C(=O)NCc2cccnc2)c2ccccc2c1=O	-15	2	-3	0
O=C(N/N=C/c1ccc([N+](=O)[O-])s1)c1ccncc1	56*	nt	-87*	-1
CCCCn1c2ccc(C)cc2c2nnc(SCCN3CCCCC3)nc21	52	11	15	2
CCCCCNc1nc(-c2ccccc2)nc(-n2ccnc2)n1	62*	28	-1	-1
CCN1[C@@H]2c3ccc(C4=CCCCC4)c(=O)n3C[C@H]1[C@H](CO)[C@H]2C(=O)NCCc1ccncc1	nt	-12	nt	nt
C[C@H]1CN([C@@H](C)CO)C(=O)c2cc(C3=CCCC3)cnc2O[C@H]1CN(C)C	nt	2	nt	nt
CN(C)S(=O)(=O)c1ccc(NC(=O)N2CCN(c3cccc(C(F)(F)F)c3)CC2)cc1	55*	-3	6	-1
CN(C)Cc1cn(CC[C@H]2CC[C@@H](NS(=O)(=O)c3ccc(-c4ccccc4)cc3)[C@H](CO)O2)nn1	nt	8	nt	nt
CCCC#Cc1ccc2c(c1)O[C@@H](CN(C)C(=O)c1ccccc1)[C@H](C)CN([C@H](C)CO)S2(=O)=O	nt	5	nt	nt
COc1ccccc1NC(=O)COC(=O)c1ccc([N+](=O)[O-])s1	19	1	-87*	-1
C/C(=N\N1CCN(C2c3ccccc3-c3ccccc32)CC1)c1cccnc1	6	-5	10	0
CC(=O)N(C)Cc1ccc(C(=O)CCl)cc1	74*	0	28	-1
Cc1onc(-c2ccccc2)c1C(=O)O/N=C(\N)c1ccc([N+](=O)[O-])o1	45	-1	?	-1
C[C@@H]1CN([C@H](C)CO)C(=O)Cc2cc(NC(=O)Cn3cnnn3)ccc2O[C@H]1CN(C)S(C)(=O)=O	nt	1	nt	nt
COc1ccc(C2OCC3(CO2)SC(N)=NC3=O)cc1 (stereo not given)	-6	-4	34	nt
OCCCCNCc1ccc(OCc2ccc(Cl)cc2)cc1	57*	-6	25	0
O=C(c1cc(COc2ccc(F)cc2Cl)on1)N(Cc1ccncc1)CC1CCCO1 (stereo not given)	70*	-11	3	0
CC1=C(C)/C(=N\OS(=O)(=O)c2ccccc2)C=CC1=O	55*	nt	?	-44
O=C(C[C@@H]1C=C[C@H](NC(=O)Nc2ccc(C(F)(F)F)cc2)[C@@H](CO)O1)NCc1ccccn1	nt	7	nt	nt
